Assay results taken from the EternaBench riboswitch data.

Test system: MS2 coat protein
Assay: apparent Kd, MS2 coat protein; higher = weaker binding; RNA-MaP array
Summary of the method: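 Apparent Kd values come from the median of binding-curve fits to single clusters. To obtain them, designed RNAs transcribed on an Illumina sequencing chip from sequenced DNA templates were incubated at room temperature with fluorescently labeled MS2 coat protein at 1.5 nM to 3 μM, with or without input ligand, for 0.8–1.5 h at the lowest and 10–20 min at the highest concentrations. Designs measured on fewer than 10 clusters were excluded.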

[1] = designed as: ON switch for flavin mononucleotide, no ligand
[2] = ligand present: flavin mononucleotide, designed as: ON switch for flavin mononucleotide
[3] = designed as: OFF switch for flavin mononucleotide, no ligand
[4] = ligand present: flavin mononucleotide, designed as: OFF switch for flavin mononucleotide
[5] = designed as: ON switch for theophylline, no ligand
[6] = ligand present: theophylline, designed as: ON switch for theophylline

## AAGAACCAGAUAGGAUAUCCGUUUAAAUCACAAGGAGAAGGAUCAAAUACAAAACAUGAGGAUCACCCAUGUGGAAGAUAGCUA
[1]
  apparent Kd: 33.2 nM
[2]
  apparent Kd: 18.7 nM

## UAAAACGGAUCAGGAUAUGUGAAACUGAGUGCGUGAACACUCGCCUACAUGAGGAUCACCCAUGUACAGAAGGGAACUACUACA
[1]
  apparent Kd: 16.4 nM
[2]
  apparent Kd: 13.9 nM

## ACAUGAGGAUCACCCAUGUUAAAAGAAGAUAGCAUAUUGGGUAGAAGGUCACAUUUCCAUUAAGUGAAGGAUAUACCAUGAUUC
[1]
  apparent Kd: 12.6 nM
[2]
  apparent Kd: 7.04 nM

## CUUAUCAUAGGAUAUACAUGAGGAUCACCCAUGUAGUAGCAUAUAUAUAGUUUCCCAAGUAGAAGGAUGUACAC
[3]
  apparent Kd: 9.43 nM
[4]
  apparent Kd: 7.9 nM

## AACUCCACCGCAGGAUAUCCGGUCUCUCUGUAGACGACAUGAGGAUCACCCAUGUAUCCGGGAAUGGAGAAGGGCGGUGCUCCU
[3]
  apparent Kd: 16.4 nM
[4]
  apparent Kd: 13 nM

## AGCGUGGAUAAAGGAUAUGUACCGGUAACUACAUGAGGAUCACCCAUGUCUUCAGGCCAAAACCGACAGAAGGUUACUUAUCGC
[3]
  apparent Kd: 21.7 nM
[4]
  apparent Kd: 20.7 nM

## AGCGACAUGAGGAUCACCCAUGUGUUAGCUAAGCCUCUCAGCAGAAGGGAUGGUGUCCCAGAUGAUCAGGAUAUGCUGUUUUUG
[3]
  apparent Kd: 32.2 nM
[4]
  apparent Kd: 23.9 nM

## AACCAUCUCGGCGAUACCAGUGCCUACGAGUACAUGAGGAUCACCCAUGUAGGUGACCGACACCCUUGGCAGCGCGAUUGAGUCA
[5]
  apparent Kd: 140 nM
[6]
  apparent Kd: 70.6 nM

## GGGCGCCGAGGAUAUCACAGGAGUAACAUGAGGAUCACCCAUGUAUCAGUGGGCGUAAUAUGAGAAGGCGGUGGUU
[3]
  apparent Kd: 85.5 nM
[4]
  apparent Kd: 43.5 nM

## ACCUGGUGUAAGAAGGAGCAGAUAUAACGGUCGCUAGGAUAUUACCCUUCAAAAUGGGAUCUCACAUGAGGAUCACCCAUGUUA
[3]
  apparent Kd: 143 nM
[4]
  apparent Kd: 218 nM

## CGGACCUGAGAGAAGGGCAGCCGACAUGAGGAUCACCCAUGUAAUCGAGGACCAUCCUCAUUUUUGCAGGAUAUCUAUUGUUAU
[3]
  apparent Kd: 35.4 nM
[4]
  apparent Kd: 37.3 nM

## UCGAGUACGGUGAGGAUAUCAUGAGGAUUACUACAAGAGAAGGCACAUGAGGAUCACCCAUGUGGCGACCAUUC
[3]
  apparent Kd: 6.28 nM
[4]
  apparent Kd: 6.32 nM

## UACCGCUACAUAGGAUAUGGAGGAUGUAUGAAACACAUGAGGAUCACCCAUGUCAUCUGCACACGCCAGAAGGAUGGAAGAAAA
[1]
  apparent Kd: 13.4 nM
[2]
  apparent Kd: 7.13 nM

## GAAAAGGACAAAGGAUAUGGGUAGGCAAUCAAUCCAGAAGGUAGACCAGGCAACCUAAACAAACAUGAGGAUCACCCAUGUUAG
[1]
  apparent Kd: 16.6 nM
[2]
  apparent Kd: 14.3 nM

## CUGUUAAGUAAAGGAUAUCCUCCAACAGCUAGAGGAGAAGGUUACUCCUUAAUCCACAUGAGGAUCACCCAUGUUAGUGUAAGU
[1]
  apparent Kd: 11.5 nM
[2]
  apparent Kd: 10.1 nM

## AUGUGUAUUGAAGGAUAUGAAGCCGGCAUAAAAUCAGAAGGUCAACUAAUUACACAUGAGGAUCACCCAUGUGAUGACAUGCUU
[3]
  apparent Kd: 17.2 nM
[4]
  apparent Kd: 24.8 nM

## GUCUCAGACCGAGAUACCAGCUGGGUUUCCCACAUGAGGAUCACCCAUGUAUUCAGAUUAAGCCCUUGGCAGCUCAUCUAGGUCC
[5]
  apparent Kd: 15.8 nM
[6]
  apparent Kd: 20.9 nM

## GGACAUUGUCCUAUUCACAUGAGGAUCACCCAUGUCACAACUAGAAGGGAGCGAUAACAAUUUCCUCAGGAUAUAGUUCGCGGC
[1]
  apparent Kd: 28.2 nM
[2]
  apparent Kd: 24.7 nM

## GCUUUAUUCUAGAAGGCUUAUCAUGCAUAAUGUCUAGAAGUUCAGACAUGAGGAUCACCCAUGUAAGAGGAUAUAGCGUAAAGU
[3]
  apparent Kd: 26.9 nM
[4]
  apparent Kd: 31.3 nM

## AAAAGUACAGGAUAUACAUGAGGAUCACCCAUGUCAGAAUAUAAUGAUAAGAAACUGAGUAGAAGGGUAACGAG
[3]
  apparent Kd: 28.6 nM
[4]
  apparent Kd: 20.3 nM
